Results reported in ChEMBL document CHEMBL1145212, “Fluorinated diaryl sulfides as serotonin transporter ligands: synthesis, structure-activity relationship study, and in vivo evaluation of fluorine-18-labeled compounds as PET imaging agents” (J Med Chem, 2005).

Key:
Conditions in all cases: tested as the 18F-labelled form
[1] = molecular target: Sodium-dependent serotonin transporter (Rattus norvegicus) (UniProt P31652); experiment: Specific binding of [18F]AFA in rat striatum after GBR-12935 treatment; n=3; assay type: functional, tissue-based
Outline: (§1)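 Rats, three per group, were pretreated iv with blocker at 2 mg/kg in saline, or with saline as control, 10–15 min before tail-vein F-18 radioligand (about 20 µCi). Killed at 60 min and regional %ID/g determined. Specific binding = (region activity − cerebellum activity)/cerebellum activity; mean ± SD.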

[2] = molecular target: Sodium-dependent serotonin transporter (Rattus norvegicus) (UniProt P31652); experiment: Specific binding of [18F]AFA in rat thalamus after GBR-12935 treatment; n=3; assay type: functional, tissue-based; outline: as §1
[3] = molecular target: Sodium-dependent serotonin transporter (Rattus norvegicus) (UniProt P31652); experiment: Specific binding of [18F]-AFA in rat striatum after citalopram treatment; n=3; assay type: functional, tissue-based; outline: as §1
[4] = molecular target: Sodium-dependent serotonin transporter (Rattus norvegicus) (UniProt P31652); experiment: Specific binding of [18F]-AFA in rat striatum after nisoxetine treatment; n=3; assay type: functional, tissue-based; outline: as §1
[5] = molecular target: Sodium-dependent serotonin transporter (Rattus norvegicus) (UniProt P31652); experiment: Specific binding of [18F]AFA in rat thalamus after citalopram treatment; n=3; assay type: functional, tissue-based; outline: as §1
[6] = molecular target: Sodium-dependent serotonin transporter (Rattus norvegicus) (UniProt P31652); experiment: Specific binding of [18F]AFA in rat thalamus after nisoxetine treatment; n=3; assay type: functional, tissue-based; outline: as §1
[7] = molecular target: Sodium-dependent serotonin transporter (Rattus norvegicus) (UniProt P31652); experiment: Specific binding of [18F]AFA in rat hippocampus after GBR-12935 treatment; n=3; assay type: functional, tissue-based; outline: as §1
[8] = molecular target: Sodium-dependent serotonin transporter (Rattus norvegicus) (UniProt P31652); experiment: Specific binding of [18F]AFA in rat hypothalamus after GBR-12935 treatment; n=3; assay type: functional, tissue-based; outline: as §1
[9] = molecular target: Sodium-dependent serotonin transporter (Rattus norvegicus) (UniProt P31652); experiment: Specific binding of [18F]AFA in rat hippocampus after citalopram treatment; n=3; assay type: functional, tissue-based; outline: as §1
[10] = molecular target: Sodium-dependent serotonin transporter (Rattus norvegicus) (UniProt P31652); experiment: Specific binding of [18F]AFA in rat hippocampus after nisoxetine treatment; n=3; assay type: functional, tissue-based; outline: as §1
[11] = molecular target: Sodium-dependent serotonin transporter (Rattus norvegicus) (UniProt P31652); experiment: Specific binding of [18F]AFA in rat frontal cortex after GBR-12935 treatment; n=3; assay type: functional, tissue-based; outline: as §1
[12] = molecular target: Sodium-dependent serotonin transporter (Rattus norvegicus) (UniProt P31652); experiment: Specific binding of [18F]AFA in rat hypothalamus after citalopram treatment; n=3; assay type: functional, tissue-based; outline: as §1
[13] = molecular target: Sodium-dependent serotonin transporter (Rattus norvegicus) (UniProt P31652); experiment: Specific binding of [18F]AFA in rat hypothalamus after nisoxetine treatment; n=3; assay type: functional, tissue-based; outline: as §1
[14] = molecular target: Sodium-dependent serotonin transporter (Rattus norvegicus) (UniProt P31652); experiment: Specific binding of [18F]AFA in rat frontal cortex after citalopram treatment; n=3; assay type: functional, tissue-based; outline: as §1
[15] = molecular target: Sodium-dependent serotonin transporter (Rattus norvegicus) (UniProt P31652); experiment: Specific binding of [18F]AFA in rat frontal cortex after nisoxetine treatment; n=3; assay type: functional, tissue-based; outline: as §1
[16] = molecular target: Sodium-dependent serotonin transporter (Rattus norvegicus) (UniProt P31652); experiment: Specific binding in rat hypothalamus at 10 min postinjection in vivo; assay type: functional, organism-based
Outline: (§2)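 Male Sprague-Dawley rats, n=3 per time point, received about 20 µCi of F-18 radioligand in saline iv by tail vein and were killed at 10–120 min. %ID/g was measured with decay and tail-residual correction. Hypothalamic specific binding = (%ID/g hypothalamus − %ID/g cerebellum)/%ID/g cerebellum; mean ± SD.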

[17] = molecular target: Sodium-dependent serotonin transporter (Rattus norvegicus) (UniProt P31652); experiment: Specific binding in rat hypothalamus at 30 min postinjection in vivo; assay type: functional, organism-based; outline: as §2
[18] = molecular target: Sodium-dependent serotonin transporter (Rattus norvegicus) (UniProt P31652); experiment: Specific binding in rat hypothalamus at 60 min postinjection in vivo; assay type: functional, organism-based; outline: as §2
[19] = molecular target: Sodium-dependent serotonin transporter (Rattus norvegicus) (UniProt P31652); experiment: Specific binding in rat hypothalamus at 90 min postinjection in vivo; assay type: functional, organism-based; outline: as §2
[20] = molecular target: Sodium-dependent serotonin transporter (Rattus norvegicus) (UniProt P31652); experiment: Specific binding in rat hypothalamus at 120 min postinjection in vivo; assay type: functional, organism-based; outline: as §2
[21] = organism: Rattus norvegicus; experiment: Regional uptake of [18F]AFA in blood of rat pretreated with compound 7c; n=3; assay type: functional, organism-based
[22] = organism: Rattus norvegicus; experiment: Regional uptake of [18F]AFA in striatum of rat pretreated with compound 7c; n=3; assay type: functional, organism-based
[23] = organism: Rattus norvegicus; experiment: Regional uptake of [18F]AFA in thalamus of rat pretreated with compound 7c; n=3; assay type: functional, organism-based
[24] = organism: Rattus norvegicus; experiment: Regional uptake of [18F]AFA in cerebellum of rat pretreated with compound 7c; n=3; assay type: functional, organism-based
[25] = organism: Rattus norvegicus; experiment: Regional uptake of [18F]-AFA in blood of rat pretreated with compound GBR-12935; n=3; assay type: functional, organism-based
Outline: (§3)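 Male Sprague-Dawley rats, three per group, received blocker (2 mg/kg iv in saline) or saline only (controls) 10–15 min before about 20 µCi of tail-vein F-18 radioligand. Killed 60 min after tracer. Blood and brain regions weighed and gamma-counted. %ID/g was decay- and tail-corrected; mean ± SD.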

[26] = organism: Rattus norvegicus; experiment: Regional uptake of [18F]AFA in hippocampus of rat pretreated with compound 7c; n=3; assay type: functional, organism-based
[27] = organism: Rattus norvegicus; experiment: Regional uptake of [18F]AFA in hypothalamus of rat pretreated with compound 7c; n=3; assay type: functional, organism-based
[28] = organism: Rattus norvegicus; experiment: Regional uptake of [18F]-AFA in blood of rat pretreated with compound citalopram; n=3; assay type: functional, organism-based; outline: as §3
[29] = organism: Rattus norvegicus; experiment: Regional uptake of [18F]AFA in blood of rat pretreated with compound nisoxetine; n=3; assay type: functional, organism-based; outline: as §3
[30] = organism: Rattus norvegicus; experiment: Regional uptake of [18F]-AFA in frontal cortex of rat pretreated with compound 7c; n=3; assay type: functional, organism-based
[31] = organism: Rattus norvegicus; experiment: Regional uptake of [18F]-AFA in striatum of rat pretreated with compound GBR-12935; n=3; assay type: functional, organism-based; outline: as §3
[32] = organism: Rattus norvegicus; experiment: Regional uptake of [18F]AFA in thalamus of rat pretreated with compound GBR-12935; n=3; assay type: functional, organism-based; outline: as §3
[33] = organism: Rattus norvegicus; experiment: Regional uptake of [18F]AFA in striatum of rat pretreated with compound citalopram; n=3; assay type: functional, organism-based; outline: as §3
[34] = organism: Rattus norvegicus; experiment: Regional uptake of [18F]AFA in striatum of rat pretreated with compound nisoxetine; n=3; assay type: functional, organism-based; outline: as §3
[35] = organism: Rattus norvegicus; experiment: Regional uptake of [18F]AFA in thalamus of rat pretreated with compound citalopram; n=3; assay type: functional, organism-based; outline: as §3
[36] = organism: Rattus norvegicus; experiment: Regional uptake of [18F]AFA in thalamus of rat pretreated with compound nisoxetine; n=3; assay type: functional, organism-based; outline: as §3
[37] = organism: Rattus norvegicus; experiment: Regional uptake of [18F]AFA in hippocampus of rat pretreated with compound GBR-12935; n=3; assay type: functional, organism-based; outline: as §3
[38] = organism: Rattus norvegicus; experiment: Regional uptake of [18F]AFA in cerebellum of rat pretreated with compound citalopram; n=3; assay type: functional, organism-based; outline: as §3
[39] = organism: Rattus norvegicus; experiment: Regional uptake of [18F]AFA in cerebellum of rat pretreated with compound nisoxetine; n=3; assay type: functional, organism-based; outline: as §3
[40] = organism: Rattus norvegicus; experiment: Regional uptake of [18F]AFA in hypothalamus of rat pretreated with compound GBR-12935; n=3; assay type: functional, organism-based; outline: as §3
[41] = organism: Rattus norvegicus; experiment: Regional uptake of [18F]AFA in hippocampus of rat pretreated with compound citalopram; n=3; assay type: functional, organism-based; outline: as §3
[42] = organism: Rattus norvegicus; experiment: Regional uptake of [18F]AFA in hippocampus of rat pretreated with compound nisoxetine; n=3; assay type: functional, organism-based; outline: as §3
[43] = organism: Rattus norvegicus; experiment: Regional uptake of [18F]AFA in frontal cortex of rat pretreated with compound GBR-12935; n=3; assay type: functional, organism-based; outline: as §3
[44] = organism: Rattus norvegicus; experiment: Regional uptake of [18F]-AFA in hypothalamus of rat pretreated with compound nisoxetine; n=3; assay type: functional, organism-based; outline: as §3
[45] = organism: Rattus norvegicus; experiment: Regional uptake of [18F]AFA in frontal cortex of rat pretreated with compound citalopram; n=3; assay type: functional, organism-based; outline: as §3
[46] = organism: Rattus norvegicus; experiment: Regional uptake of [18F]AFA in frontal cortex of rat pretreated with compound nisoxetine; n=3; assay type: functional, organism-based; outline: as §3
[47] = organism: Rattus norvegicus; experiment: Regional uptake of [18F]AFA in cerebellum of rat pretreated with compound GBR-12935; n=3; assay type: functional, organism-based; outline: as §3
[48] = organism: Rattus norvegicus; experiment: Regional uptake of [18F]AFA in hypothalamus of rat pretreated with compound citalopram; n=3; assay type: functional, organism-based; outline: as §3

Sequence of Sodium-dependent serotonin transporter (Rattus norvegicus) (P31652 whole entry): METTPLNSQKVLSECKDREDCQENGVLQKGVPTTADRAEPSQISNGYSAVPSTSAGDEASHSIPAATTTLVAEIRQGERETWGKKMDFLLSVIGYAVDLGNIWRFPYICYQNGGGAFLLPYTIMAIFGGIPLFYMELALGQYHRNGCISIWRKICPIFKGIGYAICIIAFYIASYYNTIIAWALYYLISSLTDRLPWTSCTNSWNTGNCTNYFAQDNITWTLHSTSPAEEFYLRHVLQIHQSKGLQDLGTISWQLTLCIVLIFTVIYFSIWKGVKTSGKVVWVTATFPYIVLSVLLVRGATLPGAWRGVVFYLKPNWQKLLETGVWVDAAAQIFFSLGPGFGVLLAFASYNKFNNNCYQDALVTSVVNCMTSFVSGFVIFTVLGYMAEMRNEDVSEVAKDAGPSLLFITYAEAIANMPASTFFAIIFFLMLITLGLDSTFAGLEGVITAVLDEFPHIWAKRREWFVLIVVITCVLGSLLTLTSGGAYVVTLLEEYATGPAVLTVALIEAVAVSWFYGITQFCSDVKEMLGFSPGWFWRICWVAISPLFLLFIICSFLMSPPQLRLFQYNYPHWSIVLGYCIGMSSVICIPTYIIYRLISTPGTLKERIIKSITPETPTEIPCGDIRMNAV

Specific binding [1]: 2.56 %ID/g
Specific binding [2]: 4.57 %ID/g
Specific binding [3]: 0.6 %ID/g
Specific binding [4]: 2.45 %ID/g
Specific binding [5]: 0.98 %ID/g
Specific binding [6]: 3.53 %ID/g
Specific binding [7]: 2.21 %ID/g
Specific binding [8]: 4.3 %ID/g
Specific binding [9]: 0.81 %ID/g
Specific binding [10]: 1.96 %ID/g
Specific binding [11]: 2.81 %ID/g
Specific binding [12]: 0.65 %ID/g
Specific binding [13]: 3.82 %ID/g
Specific binding [14]: 0.64 %ID/g
Specific binding [15]: 2.88 %ID/g
Specific binding [16]: 0.89 %ID/g
Specific binding [17]: 2.23 %ID/g
Specific binding [18]: 4.09 %ID/g
Specific binding (dimensionless ratio) [19]: 5.61
Specific binding (dimensionless ratio) [20]: 4.92
Structure (SMILES): CN(C)Cc1ccccc1Sc1ccc(F)cc1N
Uptake [21]: 0.07 %ID/g
Uptake [22]: 0.12 %ID/g
Uptake [23]: 0.15 %ID/g
Uptake [24]: 0.06 %ID/g
Uptake [25]: 0.09 %ID/g
Uptake [26]: 0.13 %ID/g
Uptake [27]: 0.13 %ID/g
Uptake [28]: 0.08 %ID/g
Uptake [29]: 0.1 %ID/g
Uptake [30]: 0.14 %ID/g
Uptake [31]: 0.28 %ID/g
Uptake [32]: 0.36 %ID/g
Uptake [33]: 0.1 %ID/g
Uptake [34]: 0.31 %ID/g
Uptake [35]: 0.13 %ID/g
Uptake [36]: 0.47 %ID/g
Uptake [37]: 0.28 %ID/g
Uptake [38]: 0.06 %ID/g
Uptake [39]: 0.09 %ID/g
Uptake [40]: 0.43 %ID/g
Uptake [41]: 0.11 %ID/g
Uptake [42]: 0.28 %ID/g
Uptake [43]: 0.33 %ID/g
Uptake [44]: 0.48 %ID/g
Uptake [45]: 0.11 %ID/g
Uptake [46]: 0.36 %ID/g
Uptake [47]: 0.09 %ID/g
Uptake [48]: 0.1 %ID/g
